S1P1 ag pot – S1P1 (human) agonism or agonism potentiation. P21453. S1P1 CRE-bla cells, forskolin, beta-lactamase FRET, potentiator mode; S1P1 agonist co-added at EC20, 2 nM; 100% = saturating reference agonist, 0% = basal. activation, % at 9.5 µM. 56,000 compounds, 0.57% hits. AID 449;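 active = activation above a cutoff set at the mean activation of all tested compounds plus 3 SD, cut at about 54% in these data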;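 also: forskolin at 4 µM as EC80 and the EC20 agonist is SEW2871; 100% = SEW2871 at its EC100 plus forskolin at EC80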
Target sequence (P21453 whole entry, looked up): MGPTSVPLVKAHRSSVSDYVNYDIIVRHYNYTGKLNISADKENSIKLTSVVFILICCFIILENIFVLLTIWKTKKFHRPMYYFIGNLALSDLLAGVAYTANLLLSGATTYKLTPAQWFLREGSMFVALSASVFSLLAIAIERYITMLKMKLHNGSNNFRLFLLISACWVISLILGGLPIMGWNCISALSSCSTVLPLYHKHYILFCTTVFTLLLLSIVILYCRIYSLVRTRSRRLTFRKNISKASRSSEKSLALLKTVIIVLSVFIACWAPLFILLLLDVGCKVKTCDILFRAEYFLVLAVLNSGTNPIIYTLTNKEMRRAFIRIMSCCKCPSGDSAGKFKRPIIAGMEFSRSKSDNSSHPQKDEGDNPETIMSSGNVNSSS
Jurkat viability – cytotoxic compounds reducing Jurkat cell viability; AID 463; Jurkat E6.1 viability, ATP luminescence, 48 h; inhibition, % at 4 µM; 56,000 compounds, 1.2% hits;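 active = inhibition above the mean inhibition of all tested compounds plus 3 SD, cut at about 28% in these data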
S1P3 ag – activates the human S1P3 receptor | Q99500 | S1P3 NFAT-BLA reporter cells, agonism, FRET ratio; relative to 1 µM S1P, basal subtracted | activation, % at 4.5 µM | 60,000 compounds, 0.1% hits;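 active = activation above the screen-wide mean plus 3 SD, cut at about 4.5% in these data, passing the limit was not always enough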
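Measure – % activation relative to 1 µM S1P (100%), per plate · System – stable CHO line with human S1P3, Gα16, NFAT-BLA reporter · Timing – cells plated overnight, compound 4 h 37 °C, substrate 2 h RT · Technique – fluorescent BLA substrate, ex 405 nm, em 460/535 nm ratio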
JNK3 inh – blocks human JNK3 kinase activity. P53779. 60,000 compounds, 0.61% hits. purified JNK3 kinase activity, HTS. inhibition, % at 8 µM; in the data active = inhibition above about 17%;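 also: 0% = DMSO and 100% = reference inhibitor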
M1 antagonist – M1 muscarinic receptor (rat) antagonism. P08482. 64,000 compounds, 3.4% hits. B-score at 10 µM. CHO-M1 cells, Fluo-4 calcium, ACh EC80 antagonist mode; hits give low values;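 active = calcium fluorescence response, raw or row-and-column corrected B-score, differing from the plate sample mean either way at a set confidence level, mostly lower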
M1 agonist – activates the M1 muscarinic receptor; CHO-M1 cells, Fluo-4 calcium fluorescence, agonist mode; hits give high values; B-score at 10 µM; 64,000 compounds, 3% hits; AID 626;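 active = fluorescence rise, raw or as B-score row- and column-corrected plate score, outside the 99.7% band of its plate's samples, either direction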
M1 agonist conf – confirmation of rat M1 muscarinic receptor agonists. 1,700 compounds, 19% hits. CHO-M1 cells, Fluo-4 calcium fluorescence, agonist mode; actives lie on both sides. fluorescence change (max-min) at 10 µM. shares compounds with M1 agonist;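 active = fluorescence change differs from the solvent-only DMSO control mean at a set confidence level in both duplicate runs; inconclusive = differs from solvent-only control mean in just one of two runs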;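 also: an EC20 dose of acetylcholine follows compound addition during the same imaging run; raw fluorescence intensity difference in instrument units with no normalization to controls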
M4 agonist ctr – counter-screen for M1 agonists: activity at rat M4 receptor. AID 1741. shares compounds with M1 agonist. 1,700 compounds, 9% hits. CHO M4/Gqi5 cells, Fluo-4 calcium fluorescence, agonist mode; actives lie on both sides. fluorescence change (max-min) at 10 µM;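 active = fluorescence change differing from the plate's solvent-only control wells at 99.7% confidence in both duplicates, whether higher or lower; inconclusive = differs from solvent controls in only one of two duplicates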
Active calls of the source: *; u = inconclusive; x = no result shown. The list is not random: actives were taken first. Their share in the collection is about 7.4%.

SMILES	S1P1 ag pot	Jurkat viability	S1P3 ag	JNK3 inh	M1 antagonist	M1 agonist	M1 agonist conf	M4 agonist ctr
CCOC(=O)C(C)Oc1ccc(=O)n(-c2ccccc2)n1 (stereo not drawn)	-4	2	-1	-11	-1.7	0.5	x	x
CCOc1ccccc1NC(=O)CN(c1cc(C)cc(C)c1)S(=O)(=O)c1c(C)noc1C	14	-6	-1	13	-0.84	20*	-1.1	-19
COc1ccccc1NC(=O)CSc1nnc(C)o1	x	x	x	x	0.078	2.4*	-12	-29
C=CCn1c(NCCc2ccccc2)nc2c1c(=O)n(C)c(=O)n2C	8	27	-1	0	-0.93	6.5*	25	-29
Cc1nc2ccccc2c(=O)n1NCc1cc(Br)cs1	-11	-1	-1	5	-0.19	4.4*	-5.2	-13
Cc1csc(NC(=O)CCC(=O)N(CC(=O)NC2CCCC2)Cc2ccco2)n1	-11	-5	1	0	-0.046	-0.18	x	x
O=C1NC(c2ccccc2)(C(F)(F)F)C(=O)N1Cc1cccnc1 (stereo not drawn)	11	1	-1	-7	-1.2	-1.1	x	x
O=C(COC(=O)C1COc2ccccc2O1)Nc1ccc2c(c1)CCC2 (stereo not drawn)	8	-5	0	2	0.52	-0.36	x	x
O=C(OCC(=O)N1CCOCC1)C(c1ccccc1)c1ccccc1	0	-13	0	-2	-0.12	-0.15	x	x
COc1ccc(Cl)cc1NC(=O)c1cccnc1	-7	-2	-2	6	0.00031	0.28	x	x
O=C(CSc1nc2ccccc2c(=O)n1Cc1ccco1)N1CCCCCC1	20	2	0	13	-1.1	2*	u	-62
COc1ccc(C(=O)N(Cc2nc(-c3ccc(C)cc3)no2)C2CCCCC2)cc1OC	1	-2	-1	2	x	x	x	x
CCCCOc1[nH]c2nc(-c3ccco3)n(Cc3ccco3)c(=N)c2c1C#N	19	5	0	0	-0.032	15*	18	6.2
CCOc1cc(C(=O)N(C)c2ccccc2)cc(OCC)c1OCC	-12	2	-1	1	-0.77	0.45	x	x
CCOc1cc(-c2nc(-c3ccccc3OC)no2)cc(OCC)c1OCC	x	1	-1	-11	-0.00017	0.93	x	x
COc1ccc(OC)c(Nc2cc(C(=O)NCCCN3CCOCC3)c3ccccc3n2)c1	-16	1	0	-12	-0.76	7.5*	-26*	-79*
COc1ccc(S(=O)(=O)N(Cc2ccccc2)Cc2nc(-c3ccccc3)no2)cc1	x	6	-1	3	-0.74	23*	5.4	-41
CC1(C)OC(=O)N(Cc2ccco2)C1(C)O (stereo not drawn)	-19	1	0	3	-0.31	0.85	x	x
COCCn1c(N)c(C(=O)OCc2ccccc2)c2nc3ccccc3nc21	-32	7	0	-2	-0.49	0.73	x	x
CCOC(=O)c1c(C)oc2c1c(C(c1ccncc1)N1CCOCC1)c(O)c1ccccc12 (stereo not drawn)	-24	-5	-1	0	0.011	3*	u	-50
Cc1oc(-c2cccc(Cl)c2)nc1CN1CCCC(C(=O)NCc2ccco2)C1 (stereo not drawn)	32	-2	-1	-5	-0.0098	-0.85	x	x
Cc1sc2ncnc(N3CCN(c4ncccn4)CC3)c2c1C	10	8	-1	-4	-0.18	2*	-13	-45
Cc1cccc(C(=O)Nc2ccccc2C(=O)OCc2c(C)noc2C)c1	4	1	-1	-1	0.17	-0.053	x	x
COc1ccccc1C(=O)NC(=Nc1nc2ccccc2o1)NC(=O)c1ccccc1OC	-15	x	-2	4	-0.46	6.4*	u	-50
CCCCSc1nnc(CCCCCNC(=O)OC(C)(C)C)o1	12	10	-1	-1	-0.3	-1.3	x	x
SMILES	S1P1 ag pot	Jurkat viability	S1P3 ag	JNK3 inh	M1 antagonist	M1 agonist	M1 agonist conf	M4 agonist ctr
COc1cccc(-c2nc(CS(=O)CC(=O)NCc3ccccc3)c(C)o2)c1 (stereo not drawn)	-15	6	0	3	0.028	0.88	x	x
Cn1c(=O)cc(SCC(=O)Nc2cccnc2)c2ccccc21	-4	8	-1	0	-0.21	2.7*	1.2	-13
CCOCCCNS(=O)(=O)c1ccc2c(c1)oc(=O)n2CC(=O)OCC	10	-2	0	-1	-0.73	-0.24	x	x
CCOC(=O)c1ccc(N2C(=O)CC(NC3CCN(C(=O)c4cccc(Cl)c4)CC3)C2=O)cc1 (stereo not drawn)	10	4	-1	-1	-0.19	-0.96	x	x
CCc1c(C)nc(Nc2nc(C)c3cc(OC)ccc3n2)[nH]c1=O	-76	-1	0	-2	-0.38	4.1*	-22	-20
O=C1c2ccccc2-c2onc3ccc(NCc4ccco4)c1c23	-23	x	-4	33*	-0.005	183*	624*	1149*
Cc1nn(-c2nc3ccccc3s2)c(N)c1-c1ccccc1	95*	8	-1	-7	1.3	-0.7	x	x
CCOC(=O)C1CCCN(C(=O)c2ccc(CS(=O)(=O)c3ccc(C)cc3)o2)C1 (stereo not drawn)	9	3	-1	5	0.7	34*	261*	-15
COc1ccc(-c2cc(=O)oc3c(C)c(O)c(CN(C)C)cc23)cc1	19	5	0	-1	-0.021	6.4*	-0.86	-3.3
O=C(C1CC1(c1ccccc1)c1ccccc1)N1CCOCC1 (stereo not drawn)	-4	x	-1	0	-0.03	-2.7*	-16	-44
COc1ccccc1C(=O)Nc1ccccn1	-2	0	-1	13	0.55	-0.18	x	x
O=C(Nc1nccs1)C12CC3CC(C1)CC(C(=O)Nc1nccs1)(C3)C2	14	0	0	13	-0.31	4*	u	-40
COC(=O)C1=C(C)NC(C)=C(C(=O)OC)C1c1ccccc1OCc1c(C)no[n+]1[O-]	-15	-3	1	-3	-0.32	-0.3	x	x
Cc1ccc(C2Nc3ccccc3C(=O)N2Cc2ccco2)cc1 (stereo not drawn)	7	6	0	9	-0.37	0.033	x	x
CC(=O)Nc1c(O)[nH]c2ccccc12	-23	-1	1	2	0.035	-0.53	x	x
CC(=O)Nc1ccc(S(=O)(=O)/N=C2\SCCN2S(=O)(=O)c2ccc(NC(C)=O)cc2)cc1	-1	-2	0	0	1.6	-0.016	x	x
O=C(Nc1cnccn1)c1cccs1	-13	-1	0	0	0.15	-0.36	x	x
Cc1nnc(SCCCn2c(N3CCN(c4ccccc4)CC3)nc3c2c(=O)[nH]c(=O)n3C)s1	-10	9	-1	-3	-2.1*	11*	-19	u

Source: PubChem BioAssay
